In assay [1] the target is T1, Protein kinase C delta type (Mus musculus, UniProt P28867). Description: Tested for ability to displace […] phorbol 12,13- dibutyrate binding from recombinant C1b domain of murine Protein kinase C delta in presence of [Ca2+].
In assay [2] the target is T1, Protein kinase C delta type. Kind of assay: Tested for ability to displace […] phorbol 12,13- dibutyrate binding from recombinant murine Protein kinase C delta in presence of [Ca2+].
The target of assay [3] is T2, Protein kinase C delta type (Homo sapiens, UniProt Q05655). Description: Binding affinity for human Protein kinase C delta. The gist of the method:
(§1)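 Ligand interaction with each PKC isozyme (α, δ, β1, γ or ε) was measured as competition by the nonradioactive ligand against [³H]PDBU binding to that isozyme, using an earlier published method. Affinities are expressed as Ki.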

For assay [4], the target named is T3, Protein kinase C epsilon type (Homo sapiens, UniProt Q02156).
T3 sequence (Q02156 whole entry): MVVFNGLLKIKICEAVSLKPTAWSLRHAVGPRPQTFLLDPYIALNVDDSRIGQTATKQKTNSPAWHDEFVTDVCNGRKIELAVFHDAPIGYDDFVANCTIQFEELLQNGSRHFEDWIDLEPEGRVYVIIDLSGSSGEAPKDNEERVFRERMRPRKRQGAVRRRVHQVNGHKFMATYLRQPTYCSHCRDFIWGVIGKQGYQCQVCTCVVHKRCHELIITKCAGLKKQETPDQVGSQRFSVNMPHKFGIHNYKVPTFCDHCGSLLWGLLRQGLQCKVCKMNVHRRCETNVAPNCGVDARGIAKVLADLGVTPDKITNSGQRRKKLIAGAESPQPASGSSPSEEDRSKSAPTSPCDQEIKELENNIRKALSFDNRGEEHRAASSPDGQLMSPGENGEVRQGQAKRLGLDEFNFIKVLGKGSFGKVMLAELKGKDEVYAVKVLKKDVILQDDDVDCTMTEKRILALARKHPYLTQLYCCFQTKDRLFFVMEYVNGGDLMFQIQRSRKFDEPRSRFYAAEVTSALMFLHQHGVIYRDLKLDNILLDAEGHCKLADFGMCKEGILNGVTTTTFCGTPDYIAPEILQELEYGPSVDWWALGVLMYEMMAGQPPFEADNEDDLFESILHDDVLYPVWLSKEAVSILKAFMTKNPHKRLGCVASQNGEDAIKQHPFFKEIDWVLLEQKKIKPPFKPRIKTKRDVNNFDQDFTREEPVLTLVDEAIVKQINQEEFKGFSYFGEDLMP
Description: Binding affinity for human Protein kinase C epsilon. The gist of the method:
as §1

Assay [5] deals with T4, Protein kinase C beta type (Homo sapiens, UniProt P05771). Description: Binding affinity for human PKC beta-1. The gist of the method: as §1
The target of assay [6] is T2, Protein kinase C delta type. Description: Inhibition of human Protein kinase C delta. Put shortly: as §1
The target of assay [7] is T5, Protein kinase C gamma type (Homo sapiens, UniProt P05129). Kind of assay: Inhibition of human Protein kinase C gamma with [Ca2+]. Put shortly: as §1
Assay [8] concerns the target T5, Protein kinase C gamma type. Kind of assay: Binding affinity for human Protein kinase C gamma with [Ca2+]. The gist of the method: as §1
Assay [9] deals with T3, Protein kinase C epsilon type. Description: Inhibition of human Protein kinase C epsilon. The gist of the method: as §1
For assay [10], the target named is T4, Protein kinase C beta type. Description: Inhibition of human PKC beta-1. Put shortly:
as §1

Usually Ki stands for the dissociation constant of the complex between target and ligand, obtained from inhibition or displacement. The term Kd denotes the concentration at which binding is half-saturated. A high value points to a looser complex.

T1 sequence (P28867 whole entry, the tested form may be a part): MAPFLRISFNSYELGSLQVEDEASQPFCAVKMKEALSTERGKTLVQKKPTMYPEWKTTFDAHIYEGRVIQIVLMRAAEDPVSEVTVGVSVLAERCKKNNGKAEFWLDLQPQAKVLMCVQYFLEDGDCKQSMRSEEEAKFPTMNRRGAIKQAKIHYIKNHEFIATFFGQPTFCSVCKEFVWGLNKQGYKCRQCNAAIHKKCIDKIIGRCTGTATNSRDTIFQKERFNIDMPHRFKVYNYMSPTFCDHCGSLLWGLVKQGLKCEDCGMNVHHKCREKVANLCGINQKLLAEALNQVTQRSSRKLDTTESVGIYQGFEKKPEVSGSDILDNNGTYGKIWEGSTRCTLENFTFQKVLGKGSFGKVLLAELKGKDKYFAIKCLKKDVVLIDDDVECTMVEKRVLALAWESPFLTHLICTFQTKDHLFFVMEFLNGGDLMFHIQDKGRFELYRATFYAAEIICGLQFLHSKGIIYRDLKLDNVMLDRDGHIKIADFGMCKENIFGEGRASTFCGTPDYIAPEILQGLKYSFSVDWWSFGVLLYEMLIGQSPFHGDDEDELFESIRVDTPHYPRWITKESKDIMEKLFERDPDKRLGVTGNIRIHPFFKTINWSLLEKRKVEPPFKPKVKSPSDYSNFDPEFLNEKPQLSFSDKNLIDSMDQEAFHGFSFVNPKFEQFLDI
T4 sequence (P05771 whole entry): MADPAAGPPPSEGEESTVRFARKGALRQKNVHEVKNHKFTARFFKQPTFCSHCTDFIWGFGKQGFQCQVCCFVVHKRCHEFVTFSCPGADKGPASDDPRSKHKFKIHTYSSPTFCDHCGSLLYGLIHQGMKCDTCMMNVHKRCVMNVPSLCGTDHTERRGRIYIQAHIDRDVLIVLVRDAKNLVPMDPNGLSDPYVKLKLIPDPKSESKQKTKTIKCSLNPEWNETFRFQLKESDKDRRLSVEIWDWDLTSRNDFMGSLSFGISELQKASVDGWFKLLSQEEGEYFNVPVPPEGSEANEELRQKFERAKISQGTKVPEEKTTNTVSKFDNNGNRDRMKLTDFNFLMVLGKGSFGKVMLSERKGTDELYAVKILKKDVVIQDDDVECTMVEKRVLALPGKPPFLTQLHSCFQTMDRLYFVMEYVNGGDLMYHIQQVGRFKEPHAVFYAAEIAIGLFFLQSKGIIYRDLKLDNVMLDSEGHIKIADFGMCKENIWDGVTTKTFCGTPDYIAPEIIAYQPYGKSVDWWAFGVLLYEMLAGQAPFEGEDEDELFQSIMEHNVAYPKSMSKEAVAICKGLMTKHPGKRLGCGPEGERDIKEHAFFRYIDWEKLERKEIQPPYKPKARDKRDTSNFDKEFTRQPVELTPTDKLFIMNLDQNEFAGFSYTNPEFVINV
T2 sequence (Q05655 whole entry): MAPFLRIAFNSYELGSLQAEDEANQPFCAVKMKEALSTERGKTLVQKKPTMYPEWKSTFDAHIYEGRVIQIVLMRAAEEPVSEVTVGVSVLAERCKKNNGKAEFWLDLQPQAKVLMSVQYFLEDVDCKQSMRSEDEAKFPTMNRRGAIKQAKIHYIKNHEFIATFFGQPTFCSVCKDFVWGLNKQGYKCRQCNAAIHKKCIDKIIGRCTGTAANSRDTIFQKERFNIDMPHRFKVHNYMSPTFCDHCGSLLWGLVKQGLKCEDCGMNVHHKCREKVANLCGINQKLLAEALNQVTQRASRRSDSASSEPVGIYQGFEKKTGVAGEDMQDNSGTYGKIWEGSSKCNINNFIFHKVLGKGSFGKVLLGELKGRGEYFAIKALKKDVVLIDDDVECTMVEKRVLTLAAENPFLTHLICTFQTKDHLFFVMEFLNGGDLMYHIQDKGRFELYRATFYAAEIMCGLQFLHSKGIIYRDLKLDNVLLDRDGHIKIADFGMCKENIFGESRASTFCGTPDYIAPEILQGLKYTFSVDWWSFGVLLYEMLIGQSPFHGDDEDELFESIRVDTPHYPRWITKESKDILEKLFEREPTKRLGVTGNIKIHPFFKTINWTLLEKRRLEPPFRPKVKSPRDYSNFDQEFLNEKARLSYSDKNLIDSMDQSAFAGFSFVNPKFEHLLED

Take `CC(C)[C@H]1C(=O)N[C@H](CO)Cc2cc(NC(=O)CCCCCCCCC(=O)Nc3ccc4c(c3)N(C)[C@@H](C(C)C)C(=O)N[C@H](CO)C4)ccc2N1C`: the figures for the inhibitory constant (Ki) in [1] and in assay [2] were 1.27 nM and 5.75 nM, respectively.
The corresponding values for `CC(C)[C@H]1C(=O)N[C@H](CO)Cc2cc(NC(=O)CCCCCCCCCCCCCCCCCCCCC(=O)Nc3ccc4c(c3)N(C)[C@@H](C(C)C)C(=O)N[C@H](CO)C4)ccc2N1C` are 0.11 nM and 0.38 nM.
The corresponding values for `CC(C)[C@H]1C(=O)N[C@H](CO)Cc2cc(NC(=O)CCCCCCCCCCC(=O)Nc3ccc4c(c3)N(C)[C@@H](C(C)C)C(=O)N[C@H](CO)C4)ccc2N1C` are 0.48 nM and 1.31 nM.
In the case of `CC(C)[C@H]1C(=O)N[C@H](CO)C1c1ccc(OC(=O)CCCCCCCCCCC(=O)Oc2ccc([C@H]3[C@@H](C(C)C)C(=O)N[C@@H]3CO)c3ccccc23)c2ccccc12` (stereo not given in full), the Ki in assay [2] came out at 44.8 nM.
For the compound `CC(C)[C@H]1C(=O)N[C@H](CO)Cc2cc(NC(=O)CCCCCCC(=O)Nc3ccc4c(c3)N(C)[C@@H](C(C)C)C(=O)N[C@H](CO)C4)ccc2N1C`, the Ki was determined as 30.6 nM in assay [1] and 170 nM in assay [2].
For `CC(C)[C@H]1C(=O)N[C@H](CO)Cc2cc(NC(=O)CCCCCCCCC(=O)Nc3ccc(O)c4ccccc34)ccc2N1C`, the inhibitory constant (Ki) in assay [1] is 4.4 nM; in assay [2], 21.6 nM.
For the compound `CC(C)[C@H]1C(=O)N[C@H](CO)Cc2cc(NC(=O)CCCCCCCCCCCCCCC(=O)Nc3ccc4c(c3)N(C)[C@@H](C(C)C)C(=O)N[C@H](CO)C4)ccc2N1C`, the Ki in assay [1] was 0.14 nM; in assay [2], 0.36 nM.
Regarding `CC(C)[C@H]1C(=O)N[C@H](CO)Cc2cc(NC(=O)CCCCC(=O)Nc3ccc4c(c3)N(C)[C@@H](C(C)C)C(=O)N[C@H](CO)C4)ccc2N1C`, the Ki in assay [1] was 16.8 nM; in assay [2], 67.8 nM.
As to `CC(C)[C@H]1C(=O)N[C@H](CO)Cc2cc(NC(=O)CCCCCCCCCCCCC(=O)Nc3ccc4c(c3)N(C)[C@@H](C(C)C)C(=O)N[C@H](CO)C4)ccc2N1C`, the Kd in [3] was determined as 1 nM; in assay [4], 0.37 nM; in assay [5] it was 0.19 nM; in assay [8], 0.16 nM. The Ki in [6] stood at 2.12 nM; in assay [1], 0.33 nM; in assay [2], 0.78 nM; in assay [7], 1.5 nM; in assay [9], 0.55 nM; in assay [10] it was 1.42 nM.
